Data on 1 compound can be found in ChEMBL document CHEMBL1136933 (J Med Chem, 2009).

The target of series [1] is T1, Muscarinic acetylcholine receptor M5 (Homo sapiens) (UniProt P08912).
T1 sequence (whole entry): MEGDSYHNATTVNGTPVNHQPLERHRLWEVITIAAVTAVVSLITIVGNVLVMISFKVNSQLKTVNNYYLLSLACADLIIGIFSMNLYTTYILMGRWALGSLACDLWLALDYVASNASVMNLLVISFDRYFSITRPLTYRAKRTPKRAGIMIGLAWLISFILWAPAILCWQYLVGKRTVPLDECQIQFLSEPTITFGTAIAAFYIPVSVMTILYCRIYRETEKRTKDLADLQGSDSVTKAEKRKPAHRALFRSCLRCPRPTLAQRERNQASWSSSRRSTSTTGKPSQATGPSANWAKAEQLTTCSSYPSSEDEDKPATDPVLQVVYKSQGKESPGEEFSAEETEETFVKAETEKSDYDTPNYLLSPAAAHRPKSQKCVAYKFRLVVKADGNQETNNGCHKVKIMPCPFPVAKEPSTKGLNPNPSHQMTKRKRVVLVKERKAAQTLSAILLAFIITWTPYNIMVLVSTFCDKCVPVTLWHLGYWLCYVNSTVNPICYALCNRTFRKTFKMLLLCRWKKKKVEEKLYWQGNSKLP
In words: Activation of human muscarinic M5 receptor expressed in CHO cells coexpressing Gq protein assessed as potentiation of acetylcholine-induced intracellular Ca2+ mobilization at 30 uM relative to acetylcholine. It is filed as functional, cell-based.

Series [2] deals with T2, Muscarinic acetylcholine receptor M4 (Rattus norvegicus) (UniProt P08485).
T2 sequence (whole entry): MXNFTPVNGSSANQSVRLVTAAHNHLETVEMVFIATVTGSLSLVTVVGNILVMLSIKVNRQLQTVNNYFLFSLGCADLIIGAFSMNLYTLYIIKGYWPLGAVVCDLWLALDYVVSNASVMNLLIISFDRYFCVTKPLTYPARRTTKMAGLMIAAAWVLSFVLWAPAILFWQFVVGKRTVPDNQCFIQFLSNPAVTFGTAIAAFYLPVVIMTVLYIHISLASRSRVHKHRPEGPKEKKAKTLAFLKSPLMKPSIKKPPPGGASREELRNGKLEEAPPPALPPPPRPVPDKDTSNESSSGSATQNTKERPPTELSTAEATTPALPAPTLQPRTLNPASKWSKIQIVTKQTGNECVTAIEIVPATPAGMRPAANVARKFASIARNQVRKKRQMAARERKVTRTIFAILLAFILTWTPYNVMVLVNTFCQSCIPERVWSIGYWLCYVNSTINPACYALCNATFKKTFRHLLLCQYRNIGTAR
In words: Activation of rat muscarinic M4 receptor expressed in CHO cells coexpressing chimeric Gqi5 protein assessed as potentiation of acetylcholine-induced intracellular Ca2+ mobilization up to 30 uM. It is filed as functional, cell-based.

A short description of series [3]: Ratio of AUC (0 to 6 hrs) in Sprague-Dawley rat brain to AUC (0 to 6 hrs) in Sprague-Dawley rat plasma at 10 mg/kg, ip. It is filed as ADME, organism-based. Further details: dose 10 mg/kg, route intraperitoneal. Put shortly: (§1)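 Male Sprague-Dawley rats (225-250 g) dosed ip at 10 mg/kg as a 5 mg/ml micro-suspension in 10% Tween 80 in sterile water. Plasma and brain sampled at 0.5, 1, 3 and 6 h, three animals per time point. Quantified by protein precipitation and LC-MS/MS against an internal standard. Brain values corrected for residual blood. PK parameters derived by noncompartmental analysis.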

Series [4] deals with T3, Muscarinic acetylcholine receptor M1 (Rattus norvegicus, UniProt P08482).
T3 sequence (P08482 whole entry): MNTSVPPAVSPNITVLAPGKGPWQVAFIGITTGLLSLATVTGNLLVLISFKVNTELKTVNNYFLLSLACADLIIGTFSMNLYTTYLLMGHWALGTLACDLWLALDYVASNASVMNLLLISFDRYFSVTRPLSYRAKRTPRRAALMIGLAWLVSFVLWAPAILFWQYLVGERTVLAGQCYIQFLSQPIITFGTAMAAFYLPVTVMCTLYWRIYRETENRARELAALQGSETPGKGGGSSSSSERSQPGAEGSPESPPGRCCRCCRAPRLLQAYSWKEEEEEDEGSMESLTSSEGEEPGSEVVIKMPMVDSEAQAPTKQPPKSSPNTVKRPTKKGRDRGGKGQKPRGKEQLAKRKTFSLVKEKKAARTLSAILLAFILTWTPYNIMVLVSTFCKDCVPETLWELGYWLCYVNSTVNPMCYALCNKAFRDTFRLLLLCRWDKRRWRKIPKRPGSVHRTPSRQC
In words: Activation of rat muscarinic M1 receptor expressed in CHO cells co-expressing Gq protein assessed as potentiation of acetylcholine-induced intracellular Ca2+ mobilization. It is filed as functional, cell-based.

Series [5] has as its target T4, Muscarinic acetylcholine receptor M5 (Homo sapiens, UniProt P08912).
T4 sequence (P08912 whole entry): T1 sequence (whole entry)
The series can be described thus: Activation of human muscarinic M5 receptor expressed in CHO cells coexpressing Gq protein assessed as potentiation of acetylcholine-induced intracellular Ca2+ mobilization. It is filed as functional, cell-based.

Series [6] can be described thus: Cmax in Sprague-Dawley rat plasma at 10 mg/kg, ip within 1 hr. It counts as ADME, organism-based. Also noted: dose 10 mg/kg, route intraperitoneal. Put shortly: as §1
Series [7] in a line: Selectivity ratio of EC50 for rat muscarinic M4 receptor to EC50 for human muscarinic M5 receptor.
Series [8] is described as follows: Apparent oral clearance in Sprague-Dawley rat plasma at 10 mg/kg, ip. It counts as ADME, organism-based. Also noted: dose 10 mg/kg. Put shortly:
as §1

The species named for another series is Homo sapiens. The series can be described thus: Selectivity ratio of EC50 for human muscarinic M3 receptor to EC50 for human muscarinic M5 receptor.

Active and inactive are the calls of the source. The rule behind the calls is not given here.

In the case of `COc1ccc(CN2C(=O)C(=O)c3cc(OC(F)(F)F)ccc32)cc1`, the %max in series [1] came out at 60.7%. Moreover, in series [2], the result was inactive. Also, in series [3], the “Ratio AUC” value is listed as 0.25. Also, the EC50 in series [4] was > 30000 nM; in series [5], 1160 nM. The compound also yielded a Cmax in series [6] of 162 ng/mL. Besides, the Ratio EC50 (in series [7]; in the series listed under Homo sapiens) was > 30 each time. Further, in series [8], the CL/F stood at 145 mL/min.
